Consider 3 compounds from ChEMBL document CHEMBL1125597, “Potent inhibitory effect of a series of modified cyclodextrin sulfates (mCDS) on the replication of HIV-1 in vitro” (J Med Chem, 1991).

Experiment [1] deals with MT4. In words: The minimum concentration for complete inhibition (IC100) of HIV-1 strain LAV-1 from human induced CPE in MT-4 cells. Type of experiment: functional. The method in brief: (§1)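 MT-4 cells infected 1 h with HIV-1 (LAV-1 or patient isolate KK-1 AIDS) at 0.001 TCID50 per cell, unbound virus washed off. Cultured 5 days with compound (12 doses, 0.49–1000 µg/mL); viable cells in infected and mock cultures by trypan blue. Minimum concentration fully preventing CPE; median of 2 or 3 experiments.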

Experiment [2] has as its system MT4. In words: The minimum concentration for complete inhibition (IC100) of HIV-1 strain KK-1AIDS from human induced CPE in MT-4 cells. The experiment is classed as functional. An outline of the steps: as §1
Experiment [3] deals with MT4. In words: Compound was evaluated for the minimum concentration for appearance of MT-4 cell toxicity. Type of experiment: functional, Homo sapiens. An outline of the steps: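 MT-4 cells incubated 5 days with test compound (12 doses, 0.49–1000 µg/mL); lowest concentration at which toxicity appears, viable cells by trypan blue staining in mock-infected cultures. Median of 2 or 3 experiments.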

Experiment [4] concerns MT4. In words: Compound was evaluated for the anticoagulant activity. Type of experiment: functional, Homo sapiens. An outline of the steps:
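Zucker activated partial thromboplastin time (APTT) method; value is the concentration (µg/mL) giving 2-fold APTT. Median of 2 or 3 experiments.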

The test system of experiment [5] is MOLT-4. Description: Suppressive effect on giant-cell formation against HIV-1LAV-1 in MOLT-4 cells. Type of experiment: functional, Homo sapiens. The method in brief:
(§2)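 Uninfected MOLT-4 mixed 1:1 with persistently infected MOLT-4 (HIV-1 LAV-1 or HIV-2 GH-1 carriers), 5×10^5 cells/mL total, cultured 24 h with compound. Viable cells counted by trypan blue exclusion; fusion index = 1 − cells in test well/cells in uninfected MOLT-4 control. Median of 2 or 3 experiments.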

In experiment [6] the test system is MOLT-4. In words: Suppressive effect on giant-cell formation against HIV-2GH-1 in MOLT-4 cells. The experiment is classed as functional, Homo sapiens. An outline of the steps:
as §2

For `O=S(=O)([O-])OCC1O[C@@H]2O[C@@H]3C(COS(=O)(=O)[O-])O[C@H](O[C@@H]4C(COS(=O)(=O)[O-])O[C@@H](O[C@@H]5C(COS(=O)(=O)[O-])O[C@H](O[C@@H]6C(COS(=O)(=O)[O-])O[C@H](O[C@@H]7C(COS(=O)(=O)[O-])O[C@H](O[C@@H]8C(COS(=O)(=O)[O-])O[C@H](O[C@H]1C(O)C2OS(=O)(=O)[O-])C(OS(=O)(=O)[O-])C8O)C(OS(=O)(=O)[O-])C7O)C(OS(=O)(=O)[O-])C6O)C(OS(=O)(=O)[O-])C5O)C(OS(=O)(=O)[O-])C4O)C(OS(=O)(=O)[O-])C3O.[K+].[K+].[K+].[K+].[K+].[K+].[K+].[K+].[K+].[K+].[K+].[K+].[K+].[K+]` (stereo partly specified) [CYCLODEXTRIN SULFATE (CDS)], the IC100 with MT4 [1] came out at 31.2 µg/mL; in the experiment with MT4 [2], 125 µg/mL. The compound also came in with a Cytotoxicity in the experiment on MT4 [3] greater than 1000 µg/mL. Moreover, the APTT in the experiment with MT4 [4] came out at 2.83 µg/mL. The Supressive effect with MOLT-4 [5] stood at 60 µg/mL; in the experiment with MOLT-4 [6] it was 519 µg/mL.
For `COc1ccc(NCC2O[C@@H]3O[C@@H]4C(CNc5ccc(OC)cc5)O[C@@H](O[C@@H]5C(CNc6ccc(OC)cc6)O[C@H](O[C@@H]6C(CNc7ccc(OC)cc7)O[C@H](O[C@@H]7C(CNc8ccc(OC)cc8)O[C@H](O[C@@H]8C(CNc9ccc(OC)cc9)O[C@H](O[C@@H]9C(CNc%10ccc(OC)cc%10)O[C@H](O[C@H]2C(O)C3OS(=O)(=O)[O-])C(OS(=O)(=O)[O-])C9OS(=O)(=O)[O-])C(OS(=O)(=O)[O-])C8OS(=O)(=O)[O-])C(OS(=O)(=O)[O-])C7O)C(OS(=O)(=O)[O-])C6OS(=O)(=O)[O-])C(OS(=O)(=O)[O-])C5OS(=O)(=O)[O-])C(OS(=O)(=O)[O-])C4OS(=O)(=O)[O-])cc1.[Na+].[Na+].[Na+].[Na+].[Na+].[Na+].[Na+].[Na+].[Na+].[Na+].[Na+].[Na+]` (stereo partly specified), the IC100 in the experiment with MT4 [1] came to 0.98 µg/mL; in the experiment with MT4 [2], 31.2 µg/mL. In the experiment with MT4 [3], this compound displayed a Cytotoxicity greater than 1000 µg/mL. Moreover, the APTT with MT4 [4] was 4.3 µg/mL. Moreover, the Supressive effect came to 5.5 µg/mL in the experiment with MOLT-4 [5] and 40.2 µg/mL with MOLT-4 [6].
For the compound `O=[PH](O)OCC1O[C@H]2O[C@@H]3C(CO[PH](=O)O)O[C@H](O[C@@H]4C(CO[PH](=O)O)O[C@H](O[C@@H]5C(CO[PH](=O)O)O[C@H](O[C@@H]6C(CO[PH](=O)O)O[C@H](O[C@@H]7C(CO[PH](=O)O)O[C@H](O[C@@H]8C(CO[PH](=O)O)O[C@H](O[C@H]1C(O)C2O)C(O)C8Cl)C(O)C7Cl)C(O)C6O[PH](=O)O)C(O)C5Cl)C(O)C4Cl)C(O)C3Cl` (stereo partly specified) [CYCLODEXTRIN PHOSPHATE], the IC100 turned out to be 31.2 µg/mL in the experiment with MT4 [1] and 40 µg/mL in the experiment on MT4 [2]. In addition, in the experiment with MT4 [3], the Cytotoxicity was greater than 1000 µg/mL. In addition, in the experiment on MT4 [4], the APTT turned out to be 47.2 µg/mL.
